Experimental data published in ChEMBL document CHEMBL1629431, “Synthesis and antitumor activity of some 2, 3-disubstituted quinazolin-4(3H)-ones and 4, 6- disubstituted- 1, 2, 3, 4-tetrahydroquinazolin-2H-ones” (2010).

Key:
Type in all cases: functional
[1] = system: MCF7; assay: Growth inhibition of human MCF7 cells at 10 uM after 48 hrs by coulter counter method; conditions: MCF7, 48 h, read-out: GI
How it was run: (§1)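 Single high-dose NCI 60-cell-line panel screen across nine tumor subpanels. Test solutions (0.2 mL) were added in duplicate to wells holding 1.8 mL of culture at 6 × 10⁴ cells/mL. Controls got PBS and DMSO at identical dilutions. Incubation was 48 h at 37 °C in humidified 5% CO₂. Cells were diluted 10-fold in saline, Coulter-counted and dilution-corrected. Results were expressed as percent growth inhibition versus control.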

[2] = system: U-251; assay: Growth inhibition of human U251 cells at 10 uM after 48 hrs by coulter counter method; conditions: U-251, 48 h, read-out: GI; how it was run: as §1
[3] = system: A549; assay: Growth inhibition of human A549 cells at 10 uM after 48 hrs by coulter counter method; conditions: A549, 48 h, read-out: GI; how it was run: as §1
[4] = system: SNB-75; assay: Growth inhibition of human SNB75 cells at 10 uM after 48 hrs by coulter counter method; conditions: SNB-75, 48 h, read-out: GI; how it was run: as §1
[5] = system: NCI-H522; assay: Growth inhibition of human NCI-H522 cells at 10 uM after 48 hrs by coulter counter method; conditions: NCI-H522, 48 h, read-out: GI; how it was run: as §1
[6] = system: K562; assay: Growth inhibition of human K562 cells at 10 uM after 48 hrs by coulter counter method; conditions: K562, 48 h, read-out: GI; how it was run: as §1
[7] = system: COLO 205; assay: Growth inhibition of human COLO205 cells at 10 uM after 48 hrs by coulter counter method; conditions: COLO 205, 48 h, read-out: GI; how it was run: as §1
[8] = system: NCI-H23; assay: Growth inhibition of human NCI-H23 cells at 10 uM after 48 hrs by coulter counter method; conditions: NCI-H23, 48 h, read-out: GI; how it was run: as §1
[9] = system: UO-31; assay: Growth inhibition of human UO31 cells at 10 uM after 48 hrs by coulter counter method; conditions: UO-31, 48 h, read-out: GI; how it was run: as §1
[10] = system: NCI-H226; assay: Growth inhibition of human NCI-H226 cells at 10 uM after 48 hrs by coulter counter method; conditions: NCI-H226, 48 h, read-out: GI; how it was run: as §1
[11] = system: M14; assay: Growth inhibition of human M14 cells at 10 uM after 48 hrs by coulter counter method; conditions: M14, 48 h, read-out: GI; how it was run: as §1
[12] = system: SF-268; assay: Growth inhibition of human SF268 cells at 10 uM after 48 hrs by coulter counter method; conditions: SF-268, 48 h, read-out: GI; how it was run: as §1
[13] = system: 786-0; assay: Growth inhibition of human 786-0 cells at 10 uM after 48 hrs by coulter counter method; conditions: 786-0, 48 h, read-out: GI; how it was run: as §1
[14] = system: SK-MEL-28; assay: Growth inhibition of human SK-MEL-28 cells at 10 uM after 48 hrs by coulter counter method; conditions: SK-MEL-28, 48 h, read-out: GI; how it was run: as §1
[15] = system: CCRF-CEM; assay: Growth inhibition of human CCRF-CEM cells at 10 uM after 48 hrs by coulter counter method; conditions: read-out: GI; how it was run: as §1
[16] = system: HL-60(TB); assay: Growth inhibition of human HL-60(TB) cells at 10 uM after 48 hrs by coulter counter method; conditions: HL-60, 48 h, read-out: GI
How it was run: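 Part of the NCI 60-cell-line single-high-dose panel. Cells were seeded at 6 × 10⁴ cells/mL with test solution in duplicate wells, alongside PBS/DMSO controls at identical dilutions. Plates were held 48 h at 37 °C in a humidified 5% CO₂ incubator. Cells were then diluted 10-fold in saline and counted by Coulter counter, with counts corrected for dilution. Results are percent growth of treated cells, reported as GI %.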

[17] = system: KM12; assay: Growth inhibition of human KM12 cells at 10 uM after 48 hrs by coulter counter method; conditions: KM12, 48 h, read-out: GI; how it was run: as §1
[18] = system: MDA-MB-231; assay: Growth inhibition of human MDA-MB-231 cells at 10 uM after 48 hrs by coulter counter method; conditions: MDA-MB-231, 48 h, read-out: GI; how it was run: as §1
[19] = system: SK-OV-3; assay: Growth inhibition of human SKOV3 cells at 10 uM after 48 hrs by coulter counter method; conditions: SK-OV-3, 48 h, read-out: GI; how it was run: as §1
[20] = system: SR; assay: Growth inhibition of human SR cells at 10 uM after 48 hrs by coulter counter method; conditions: read-out: GI; how it was run: as §1
[21] = system: IGROV-1; assay: Growth inhibition of human IGROV1 cells at 10 uM after 48 hrs by coulter counter method; conditions: IGROV-1, 48 h, read-out: GI; how it was run: as §1
[22] = system: HOP-92; assay: Growth inhibition of human HOP92 cells at 10 uM after 48 hrs by coulter counter method; conditions: HOP-92, 48 h, read-out: GI; how it was run: as §1
[23] = system: HCT-116; assay: Growth inhibition of human HCT116 cells at 10 uM after 48 hrs by coulter counter method; conditions: HCT-116, 48 h, read-out: GI; how it was run: as §1
[24] = system: OVCAR-4; assay: Growth inhibition of human OVCAR4 cells at 10 uM after 48 hrs by coulter counter method; conditions: OVCAR-4, 48 h, read-out: GI; how it was run: as §1
[25] = system: T47D; assay: Growth inhibition of human T47D cells at 10 uM after 48 hrs by coulter counter method; conditions: read-out: GI; how it was run: as §1
[26] = system: CAKI-1; assay: Growth inhibition of human Caki1 cells at 10 uM after 48 hrs by coulter counter method; conditions: CAKI-1, 48 h, read-out: GI; how it was run: as §1
[27] = system: MDA-MB-468; assay: Growth inhibition of human MDA-MB-468 cells at 10 uM after 48 hrs by coulter counter method; conditions: MDA-MB-468, 48 h, read-out: GI; how it was run: as §1
[28] = system: SK-MEL-2; assay: Growth inhibition of human SK-MEL-2 cells at 10 uM after 48 hrs by coulter counter method; conditions: SK-MEL-2, 48 h, read-out: GI; how it was run: as §1
[29] = system: UACC-62; assay: Growth inhibition of human UACC62 cells at 10 uM after 48 hrs by coulter counter method; conditions: UACC-62, 48 h, read-out: GI; how it was run: as §1
[30] = system: SN12C; assay: Growth inhibition of human SN12C cells at 10 uM after 48 hrs by coulter counter method; conditions: read-out: GI; how it was run: as §1
[31] = Growth inhibition of human Hs 578T cells at 10 uM after 48 hrs by coulter counter method; conditions: read-out: GI; how it was run: as §1
[32] = system: SF-539; assay: Growth inhibition of human SF539 cells at 10 uM after 48 hrs by coulter counter method; conditions: SF-539, 48 h, read-out: GI; how it was run: as §1
[33] = system: MOLT-4; assay: Growth inhibition of human MOLT4 cells at 10 uM after 48 hrs by coulter counter method; conditions: MOLT-4, 48 h, read-out: GI; how it was run: as §1
[34] = system: PC-3; assay: Growth inhibition of human PC3 cells at 10 uM after 48 hrs by coulter counter method; conditions: PC-3, 48 h, read-out: GI; how it was run: as §1

Compound	inhibition of growth at 10 µM [1] [%]	inhibition of growth at 10 µM [2] [%]	inhibition of growth at 10 µM [4] [%]	inhibition of growth at 10 µM [5] [%]	inhibition of growth at 10 µM [6] [%]	inhibition of growth at 10 µM [7] [%]	inhibition of growth at 10 µM [8] [%]	inhibition of growth at 10 µM [9] [%]	inhibition of growth at 10 µM [10] [%]	inhibition of growth at 10 µM [11] [%]	inhibition of growth at 10 µM [12] [%]	inhibition of growth at 10 µM [13] [%]	inhibition of growth at 10 µM [14] [%]	inhibition of growth at 10 µM [15] [%]	inhibition of growth at 10 µM [16] [%]	inhibition of growth at 10 µM [17] [%]	inhibition of growth at 10 µM [18] [%]	inhibition of growth at 10 µM [21] [%]	inhibition of growth at 10 µM [25] [%]	inhibition of growth at 10 µM [33] [%]	other results
O=C(CSc1nc2ccccc2c(=O)n1-c1ccc(Cl)cc1)c1ccc(Cl)cc1	30	30	30	52.6	30	30	30	30	30	30	30	30	30	30	30	30	30	43.7	30	30	inhibition of growth at 10 µM [3]: 30%; inhibition of growth at 10 µM [19]: 30%; inhibition of growth at 10 µM [20]: 30%; inhibition of growth at 10 µM [22]: 30%; inhibition of growth at 10 µM [23]: 30%; inhibition of growth at 10 µM [24]: 30%; inhibition of growth at 10 µM [26]: 30%; inhibition of growth at 10 µM [27]: 30%; inhibition of growth at 10 µM [28]: 30%; inhibition of growth at 10 µM [29]: 30%; inhibition of growth at 10 µM [30]: 30%; inhibition of growth at 10 µM [31]: 30%; inhibition of growth at 10 µM [32]: 30%
COc1ccc(-n2c(SCC(=O)c3ccc(Cl)cc3)nc3ccccc3c2=O)cc1	34.3	31.6	47.4	23		53.1	41.1	30	75.6	30	49	31.1	30	30	33.3	41.8	33.3	45.7	30	30	inhibition of growth at 10 µM [19]: 31.9%; inhibition of growth at 10 µM [34]: 55.3%; inhibition of growth at 10 µM [20]: 30%; inhibition of growth at 10 µM [23]: 54.6%; inhibition of growth at 10 µM [24]: 32.1%; inhibition of growth at 10 µM [27]: 41.4%; inhibition of growth at 10 µM [28]: 30%; inhibition of growth at 10 µM [29]: 76.7%; inhibition of growth at 10 µM [30]: 32.5%; inhibition of growth at 10 µM [31]: 80.6%; inhibition of growth at 10 µM [32]: 68.6%
CCn1c(SCC(=O)c2ccc(OC)cc2)nc2ccccc2c1=O	30	30	30	< 30		30	30	31.6	30	30	30	30	30	30	30	30	30	30	30	30	inhibition of growth at 10 µM [3]: 30%; inhibition of growth at 10 µM [19]: 30%; inhibition of growth at 10 µM [34]: 30%; inhibition of growth at 10 µM [20]: 30%; inhibition of growth at 10 µM [22]: 30%; inhibition of growth at 10 µM [23]: 30%; inhibition of growth at 10 µM [24]: 30%; inhibition of growth at 10 µM [26]: 30%; inhibition of growth at 10 µM [27]: 30%; inhibition of growth at 10 µM [28]: 30%; inhibition of growth at 10 µM [29]: 30%; inhibition of growth at 10 µM [30]: 30%; inhibition of growth at 10 µM [31]: 30%; inhibition of growth at 10 µM [32]: 30%
COc1ccc(-c2nnc(Nc3nc4ccccc4c(=O)n3-c3ccccc3)s2)cc1	30	30	30	30	30	58.9	30	30	30	30	30	30	30	30	30	30	30	30	30	30	inhibition of growth at 10 µM [3]: 30%; inhibition of growth at 10 µM [19]: 30%; inhibition of growth at 10 µM [34]: 30%; inhibition of growth at 10 µM [20]: 30%; inhibition of growth at 10 µM [22]: 30%; inhibition of growth at 10 µM [23]: 30%; inhibition of growth at 10 µM [24]: 30%; inhibition of growth at 10 µM [26]: 30%; inhibition of growth at 10 µM [27]: 30%; inhibition of growth at 10 µM [28]: 30%; inhibition of growth at 10 µM [29]: 30%; inhibition of growth at 10 µM [30]: 30%; inhibition of growth at 10 µM [31]: 30%; inhibition of growth at 10 µM [32]: 30%
CN(C)c1ccc(-c2nnc(Nc3nc4ccccc4c(=O)n3-c3ccccc3)s2)cc1					52															34.6	
O=c1nc(Nc2nc3ccccc3c(=O)n2-c2ccc(Cl)cc2)cc(O)[nH]1					52															34.6	
O=c1nc(Nc2nc3ccccc3c(=O)n2-c2ccccc2)cc(O)[nH]1																		72.3			
O=C1Nc2ccc(CNc3ccccn3)cc2C(c2ccc(Cl)cc2)N1 (centres undefined)								40.5											43.9		
COc1ccc(C2NC(=O)Nc3ccc(S(=O)(=O)Nc4ccccn4)cc32)cc1 (centres undefined)								40.5											43.9		
